The pIC50 is the negative decadic logarithm of the IC50, by convention in mol/L. High values mean a small IC50, low ones a large IC50. Usually AUC(0-inf) stands for total exposure, with the tail of the curve extrapolated. Higher therefore signals more exposure. A word on the AUC: it is concentration integrated over time. A higher AUC goes with more exposure.

Series [1] can be described thus: Drug concentration in wildtype mouse brain at 600 ppm administered as rodent chow starting from 1.5 months and measured after 5 months. Type of series: ADME, tissue-based. Conditions: route po, time 3.5 months, read-out: Ct. Put shortly:
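WT or 5xFAD mice were fed PLX3397 in AIN-76A chow at 600 ppm or 75 ppm from 1.5 to 5 months of age. Terminal brain and plasma drug concentrations were determined at study end.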

Series [2] relates to Mus musculus. Nature of the series: Antialzheimer activity in 5XFAD mouse assessed as microglial numbers by measuring number of Iba positive cells per FOV in somatosensory cortex at 75 ppm administered as rodent chow starting from 1.5 months and measured after 5 months by immunolabeling based confocal microscopic analysis (reference value: 281 to 613). Type of series: functional. The settings on record: route po, time 3.5 months, 2555 h. Put shortly: (§1)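 5xFAD mice fed PLX3397 at 75 ppm in AIN-76A chow from 1.5 to 5 months of age; retrosplenial and somatosensory cortex sections stained with Thio-S and immunolabeled for IBA1; confocal imaging, IBA1+ cells and plaques quantified per region; two-tailed independent t-test, n = 4–5 per group, mean ± SEM.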

Series [3] has as its system Mus musculus. Description: Antialzheimer activity in 5XFAD mouse assessed as average plaque volume in somatosensory cortex at 75 ppm administered as rodent chow starting from 1.5 months and measured after 5 months by immunolabeling based confocal microscopic analysis (reference value: 871.142 to 1628.317 microm3). In kind it is functional. Conditions: route po, time 3.5 months, 2555 h. Put shortly: as §1

For series [4], the target named is ALK tyrosine kinase receptor (Homo sapiens, UniProt Q9UM73). Nature of the series: Inhibition of ALK (unknown origin).
ALK tyrosine kinase receptor, sequence (Q9UM73 whole entry): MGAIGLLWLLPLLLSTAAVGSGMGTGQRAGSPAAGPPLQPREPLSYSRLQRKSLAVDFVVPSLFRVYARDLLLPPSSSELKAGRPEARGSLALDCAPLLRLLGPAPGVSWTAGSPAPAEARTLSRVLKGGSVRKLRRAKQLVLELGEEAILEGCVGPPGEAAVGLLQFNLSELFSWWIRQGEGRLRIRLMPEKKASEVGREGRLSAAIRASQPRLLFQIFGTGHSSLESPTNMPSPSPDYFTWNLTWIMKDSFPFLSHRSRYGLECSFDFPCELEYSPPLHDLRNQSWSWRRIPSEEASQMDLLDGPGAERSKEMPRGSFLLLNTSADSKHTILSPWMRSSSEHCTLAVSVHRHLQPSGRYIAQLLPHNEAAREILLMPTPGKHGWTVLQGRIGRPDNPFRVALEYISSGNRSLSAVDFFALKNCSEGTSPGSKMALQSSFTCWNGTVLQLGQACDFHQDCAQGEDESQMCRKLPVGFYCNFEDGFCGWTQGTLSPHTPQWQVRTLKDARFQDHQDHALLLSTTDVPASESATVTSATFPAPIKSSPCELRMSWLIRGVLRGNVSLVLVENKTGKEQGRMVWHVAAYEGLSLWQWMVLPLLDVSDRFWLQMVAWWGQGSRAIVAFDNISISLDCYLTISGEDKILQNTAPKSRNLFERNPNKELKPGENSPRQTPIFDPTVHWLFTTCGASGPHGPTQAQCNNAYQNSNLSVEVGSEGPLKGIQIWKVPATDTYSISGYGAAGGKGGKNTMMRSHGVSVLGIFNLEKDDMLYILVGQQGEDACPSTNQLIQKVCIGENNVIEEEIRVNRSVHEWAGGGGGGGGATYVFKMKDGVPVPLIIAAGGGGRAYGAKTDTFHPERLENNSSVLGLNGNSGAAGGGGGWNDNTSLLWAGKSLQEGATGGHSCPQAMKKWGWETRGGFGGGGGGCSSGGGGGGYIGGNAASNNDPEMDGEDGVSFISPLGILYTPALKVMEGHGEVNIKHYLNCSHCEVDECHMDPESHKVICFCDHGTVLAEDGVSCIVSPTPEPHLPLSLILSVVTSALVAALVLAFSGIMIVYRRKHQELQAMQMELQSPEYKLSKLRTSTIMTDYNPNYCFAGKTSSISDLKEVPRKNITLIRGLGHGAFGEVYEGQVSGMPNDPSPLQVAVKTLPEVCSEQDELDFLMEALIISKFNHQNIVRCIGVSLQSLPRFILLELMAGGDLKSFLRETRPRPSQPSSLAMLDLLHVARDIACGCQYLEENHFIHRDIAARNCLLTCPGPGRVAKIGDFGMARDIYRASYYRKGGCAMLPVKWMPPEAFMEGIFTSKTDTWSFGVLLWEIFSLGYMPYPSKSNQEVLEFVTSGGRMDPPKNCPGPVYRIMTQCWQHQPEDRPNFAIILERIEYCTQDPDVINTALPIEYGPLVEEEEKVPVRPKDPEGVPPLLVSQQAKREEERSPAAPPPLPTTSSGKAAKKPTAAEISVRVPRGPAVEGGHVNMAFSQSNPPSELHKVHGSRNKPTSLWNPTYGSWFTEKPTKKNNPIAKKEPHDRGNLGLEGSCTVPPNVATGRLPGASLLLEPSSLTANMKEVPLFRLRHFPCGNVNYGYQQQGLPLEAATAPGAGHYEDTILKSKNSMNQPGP
Series [5] has as its target Fibroblast growth factor receptor 1 (Homo sapiens, UniProt P11362). Description: Inhibition of FGFR1 (unknown origin).
Series [6] has as its target Mitogen-activated protein kinase 13 (Homo sapiens, UniProt O15264). Description: Inhibition of MAPK13 (unknown origin).
Series [7] deals with cAMP-dependent protein kinase catalytic subunit alpha (Homo sapiens, UniProt P17612). Description: Inhibition of PRKACA (unknown origin).
For series [8], the target named is Protein kinase C delta type (Homo sapiens, UniProt Q05655). Description: Inhibition of PRKCD (unknown origin).
Protein kinase C delta type, sequence (Q05655 whole entry): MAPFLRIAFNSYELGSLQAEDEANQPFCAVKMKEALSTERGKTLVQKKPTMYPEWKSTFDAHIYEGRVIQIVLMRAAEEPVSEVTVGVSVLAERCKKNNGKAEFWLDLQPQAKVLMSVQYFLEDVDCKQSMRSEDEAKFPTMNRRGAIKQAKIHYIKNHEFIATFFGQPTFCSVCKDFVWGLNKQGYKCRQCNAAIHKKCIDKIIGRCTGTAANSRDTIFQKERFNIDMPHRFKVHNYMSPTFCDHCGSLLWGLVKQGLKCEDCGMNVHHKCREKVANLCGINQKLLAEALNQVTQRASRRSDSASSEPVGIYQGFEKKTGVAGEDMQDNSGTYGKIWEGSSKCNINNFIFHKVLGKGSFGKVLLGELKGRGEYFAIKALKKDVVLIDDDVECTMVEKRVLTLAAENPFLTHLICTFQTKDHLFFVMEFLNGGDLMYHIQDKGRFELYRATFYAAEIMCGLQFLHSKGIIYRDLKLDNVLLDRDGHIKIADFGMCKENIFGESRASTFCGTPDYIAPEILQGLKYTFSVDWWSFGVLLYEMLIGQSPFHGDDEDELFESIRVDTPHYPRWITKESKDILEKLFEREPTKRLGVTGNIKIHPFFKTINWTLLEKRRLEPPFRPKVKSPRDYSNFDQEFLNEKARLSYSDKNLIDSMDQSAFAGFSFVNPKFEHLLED
Series [9] can be described thus: AUC (0 to infinity) in mouse at 1.92 mg/kg, iv administered as single dose. Type of series: ADME, organism-based. Conditions: in vivo.
Series [10] can be described thus: AUC (0 to infinity) in female rat at 1.13 mg/kg, iv administered as single dose. The settings on record: in vivo. Type of series: ADME, organism-based.
The nature of series [11]: AUC (0 to 24 hrs) in mouse plasma at 300 ppm administered as rodent chow for 14 days. Type of series: ADME, cell-free. The settings on record: route po, time 14 day.
Series [12] can be described thus: Toxicity in wildtype mouse assessed as time spent in open arm at 1200 ppm administered as rodent chow for 10 to 24 weeks by Elevated plus maze test (reference value: 8.7 to 179.9 sec). The settings on record: in vivo, po, time 10-24 weeks.
The test system of series [13] is Mus musculus. Description: Antialzheimer activity in 5XFAD mouse assessed as time in platform zone at 1200 ppm administered as rodent chow for 10 to 24 weeks by Morris water maze test (reference value: 0 to 27 sec). In kind it is functional. Conditions: route po, time 10-24 weeks. The essentials: (§2)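 Morris water maze: a circular pool was filled with opaque water (white paint added), and mice were given four trials per acquisition day. Twenty-four hours after the last acquisition day, the platform was removed for a 60 s probe trial. Mice had been on 1200 ppm PLX5622 or control chow for 10 or 24 weeks from 1.5 months of age.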

The subject of series [14] is Mus musculus. Description: Antialzheimer activity in 5XFAD mouse assessed as time to locate platform at 1200 ppm administered as rodent chow for 10 to 24 weeks by Morris water maze test (reference value: 6.5 to 60 sec). In kind it is functional. Conditions: route po, time 10-24 weeks. Put shortly:
as §2

Series [15] can be described thus: Toxicity in wildtype mouse assessed as number of triads at 1200 ppm administered as rodent chow for 10 to 24 weeks by Y-maze test (reference value: 4 to 9). The settings on record: in vivo, po, time 10-24 weeks.
In series [16] the test system is Mus musculus. Description: Antialzheimer activity in 5XFAD mouse assessed as average plaque volume in thalamus at 1200 ppm administered as rodent chow starting from 1.5 months and measured after 7 months by Thio-S staining based confocal microscopic analysis (reference value: 2442.562 to 3332.739 microm3). In kind it is functional. Conditions: route po, time 5.5 months, 4015 h.

Series [17] deals with Mus musculus. Description: Antialzheimer activity in 5XFAD mouse assessed as amyloidbeta38 level in detergent soluble cortex fraction measured per microgram protein at 1200 ppm administered as rodent chow starting from 1.5 months and measured after 7 months by ELISA (reference value: 0 to 0.014 pg). In kind it is functional. The settings on record: route po, time 5.5 months, 4015 h. Put shortly:
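PLX5622 at 1200 ppm in chow given to 5xFAD mice from 1.5 months to 4 or 7 months of age; cortex and thalamus homogenized in TPER (detergent-soluble), pellets re-homogenized in 70% formic acid and spun 100,000 g, 1 h, 4 °C (insoluble); protein by Bradford/Lowry; Aβ species measured by Meso Scale electrochemiluminescence immunoassay, normalized to protein; n = 7–8 per group at 7 months.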

In series [18] the test system is Mus musculus. Description: Antialzheimer activity in 5XFAD mouse assessed as number of S100bteta positive cells per FOV in […] cortex at 1200 ppm administered as rodent chow for 10 to 24 weeks by immunolabelling based confocal microscopic analysis (reference value: 320 to 427). Type of series: functional. Conditions: route po, time 10-24 weeks.
A short description of series [19]: Effect on Siglech gene expression in 5XFAD mouse hippocampus at 1200 ppm administered as rodent chow starting from 1.5 months and measured after 7 months by RNA-Seq analysis (reference value: 5.386 to 6.928 RPKM). In kind it is functional. The settings on record: route po, time 5.5 months, 4015 h.
A short description of series [20]: Effect on ccl6 gene expression in wild type mouse cortex at 1200 ppm administered as rodent chow starting from 1.5 months and measured after 7 months by RNA-Seq analysis (reference value: 0.280 to 1.162 RPKM). Type of series: functional. Conditions: route po, time 5.5 months, 4015 h.
A short description of series [21]: Effect on ccl6 gene expression in wild type mouse hippocampus at 1200 ppm administered as rodent chow starting from 1.5 months and measured after 7 months by RNA-Seq analysis (reference value: 0.451 to 0.597 RPKM). In kind it is functional. The settings on record: route po, time 5.5 months, 4015 h.
Series [22] is described as follows: Effect on Ctsd gene expression in wild type mouse cortex at 1200 ppm administered as rodent chow starting from 1.5 months and measured after 7 months by RNA-Seq analysis (reference value: 110.927 to 117.612 RPKM). In kind it is functional. The settings on record: route po, time 5.5 months, 4015 h.
A short description of series [23]: Effect on Ctsd gene expression in wild type mouse thalamus at 1200 ppm administered as rodent chow starting from 1.5 months and measured after 7 months by RNA-Seq analysis (reference value: 123.974 to 159.747 RPKM). Type of series: functional. The settings on record: route po, time 5.5 months, 4015 h.
Series [24] can be described thus: Prevention of Dync1i1 gene downregulation in 5XFAD mouse hippocampus assessed as percent change in Reads Per kilo base per Million mapped reads at 1200 ppm administered as rodent chow starting from 1.5 months and measured after 7 months by RNA-Seq analysis (reference value: 65.184 to 88.242 %). In kind it is functional. Conditions: route po, time 5.5 months, 4015 h.

Series [25] deals with Mus musculus. Nature of the series: Antialzheimer activity in 5XFAD mouse assessed as number of This-S positive cells per FOV in somatosensory cortex at 1200 ppm administered as rodent chow starting from 1.5 months to 4 months followed by compound removal and measured after 1 months by immunolabelling based confocal microscopic analysis (reference value: 34 to 79). The settings on record: route po, time 2.5 months, 1825 h. Type of series: functional. The essentials: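 For the repopulation paradigm, 5xFAD mice ate 1200 ppm PLX5622 chow from 1.5 to 4 months of age. Inhibitor chow was then withdrawn, and brains were examined one month later. Sections were stained with Thio-S and immunolabeled for IBA1, then analysed by confocal microscopy in cortical regions.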

pIC50: −log10 of the molar value.

Mitogen-activated protein kinase 13, sequence (O15264 whole entry): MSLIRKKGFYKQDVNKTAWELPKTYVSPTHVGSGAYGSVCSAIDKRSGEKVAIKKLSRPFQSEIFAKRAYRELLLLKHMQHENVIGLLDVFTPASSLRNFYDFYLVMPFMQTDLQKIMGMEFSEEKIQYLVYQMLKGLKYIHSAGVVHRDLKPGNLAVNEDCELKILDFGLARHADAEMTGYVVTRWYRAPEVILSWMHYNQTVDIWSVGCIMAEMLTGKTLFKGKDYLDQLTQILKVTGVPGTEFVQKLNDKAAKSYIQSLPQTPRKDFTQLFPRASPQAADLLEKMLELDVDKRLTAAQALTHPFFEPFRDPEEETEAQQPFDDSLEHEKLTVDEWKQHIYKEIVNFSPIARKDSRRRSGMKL
Fibroblast growth factor receptor 1, sequence (P11362 whole entry): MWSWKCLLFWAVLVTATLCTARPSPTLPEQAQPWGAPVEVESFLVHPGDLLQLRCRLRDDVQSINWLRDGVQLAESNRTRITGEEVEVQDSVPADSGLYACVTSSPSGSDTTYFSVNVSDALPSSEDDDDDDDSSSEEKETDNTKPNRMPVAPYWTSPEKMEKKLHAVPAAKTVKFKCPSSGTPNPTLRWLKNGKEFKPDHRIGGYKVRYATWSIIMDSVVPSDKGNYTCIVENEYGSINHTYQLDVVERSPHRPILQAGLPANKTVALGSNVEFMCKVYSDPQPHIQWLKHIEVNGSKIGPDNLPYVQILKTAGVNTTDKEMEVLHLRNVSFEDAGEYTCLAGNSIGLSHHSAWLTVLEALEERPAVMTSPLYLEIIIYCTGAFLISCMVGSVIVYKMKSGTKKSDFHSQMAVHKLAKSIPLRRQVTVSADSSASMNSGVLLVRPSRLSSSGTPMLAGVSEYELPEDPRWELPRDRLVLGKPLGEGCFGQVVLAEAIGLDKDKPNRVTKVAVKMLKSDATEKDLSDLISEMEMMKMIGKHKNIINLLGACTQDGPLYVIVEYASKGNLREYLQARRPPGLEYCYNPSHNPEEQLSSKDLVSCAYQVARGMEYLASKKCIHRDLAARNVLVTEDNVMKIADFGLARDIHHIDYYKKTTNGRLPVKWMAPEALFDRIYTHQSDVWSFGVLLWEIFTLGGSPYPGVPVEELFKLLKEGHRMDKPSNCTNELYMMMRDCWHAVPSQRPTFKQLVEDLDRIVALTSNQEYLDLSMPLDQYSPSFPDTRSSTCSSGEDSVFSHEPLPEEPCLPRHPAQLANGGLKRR

For `FC(F)(F)c1ccc(CNc2ccc(Cc3c[nH]c4ncc(Cl)cc34)cn2)cn1` [PEXIDARTINIB], the concentration at 2555 h in [1] is 5 µM. Also, the Activity is on record as 345 in series [2] and 628.64 um3 in series [3].

Take `COc1ncc(F)cc1CNc1ccc(Cc2c[nH]c3ncc(C)cc23)c(F)n1` [PLX-5622]: the pIC50 in series [4], in series [5], in series [6], in series [7] and in series [8] was less than 6.00 in each case. The total exposure AUC(0-inf) turned out to be 15500 ng·h/mL in [9] and 5110 ng·h/mL in [10]. For the same compound, the AUC at 336 h in series [11] turned out to be 104000 ng·h/mL. In addition, the Time in series [12] was 11.9 s; in series [13] it was 0 s; in [14], 9.2 s. The Activity was determined as 3 in series [15]; 1488.396 um3 in series [16]; 0 pg in series [17]; 288 in series [18]; 0.195 RPKM in series [19]; 0 RPKM in series [20]. In addition, the Activity in [21] was determined as 0 RPKM; in [22], 76.394 RPKM; in [23], 100.931 RPKM; in series [24] it was 89.818%; in series [25], 15.

These data come from ChEMBL document CHEMBL5649170, “Sustained microglial depletion with CSF1R inhibitor impairs parenchymal plaque development in an Alzheimer's disease model” (Nat Commun, 2019).
